{
  "source": "ChEMBL document CHEMBL3992553",
  "about": "“New nitrofurans amenable by isocyanide multicomponent chemistry are active against multidrug-resistant and poly-resistant Mycobacterium tuberculosis” (Bioorg Med Chem, 2017)",
  "data": [
    {"system": "Enterococcus faecium", "experiment": "Antibacterial activity against Enterococcus faecium DSM 20477 after 18 hrs", "format": "functional", "conditions": "DSM 20477, 18 h", "procedure,_shortened": "(§1)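 Broth microdilution MIC. Gram-negatives grown overnight at 37 °C in Müller-Hinton broth + 1% glucose, pH 7.2; Gram-positives in trypticase soy broth with yeast extract, pH 7.2. Inoculum 5×10^5 cfu/mL final. Serial dilutions from 100 µM down to 0.2 µM, DMSO ≤1%. 18 h at 37 °C, moist; OD600. MIC = lowest concentration completely suppressing growth.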", "units": {"EC50": "µg/mL"}, "values": [
      {"compound": "CC(C)(C)NC(=O)C1(C)CCC(=O)N1/N=C/c1ccc([N+](=O)[O-])o1", "note": "(centres undefined)", "MIC": "> 100 µM"},
      {"compound": "CC(C)(C)NC(=O)C1(C)CCCC(=O)N1/N=C/c1ccc([N+](=O)[O-])o1", "note": "(centres undefined)", "MIC": "> 100 µM"},
      {"compound": "CC1(C(=O)NCc2ccc(Cl)cc2)CCC(=O)N1/N=C/c1ccc([N+](=O)[O-])o1", "note": "(centres undefined)", "MIC": "> 100 µM"},
      {"compound": "CC1(C(=O)NC2CCCCC2)COCC(=O)N1/N=C/c1ccc([N+](=O)[O-])o1", "note": "(centres undefined)", "MIC": "> 100 µM"},
      {"compound": "O=C(O)c1cn(C2CC2)c2cc(N3CCNCC3)c(F)cc2c1=O", "note": "[CIPROFLOXACIN]", "EC50": 2.29, "MIC": "8 µg/mL"},
      {"compound": "CC1(C(=O)NCc2ccccc2)COCC(=O)N1/N=C/c1ccc([N+](=O)[O-])o1", "note": "(centres undefined)", "MIC": "> 100 µM"},
      {"compound": "CC1(C(=O)NCc2ccc(Cl)cc2)CCCC(=O)N1/N=C/c1ccc([N+](=O)[O-])o1", "note": "(centres undefined)", "MIC": "> 100 µM"},
      {"compound": "CC1(C(=O)NCc2ccccc2)CCC(=O)N1/N=C/c1ccc([N+](=O)[O-])o1", "note": "(centres undefined)", "MIC": "> 100 µM"}
    ]},
    {"system": "Escherichia coli", "experiment": "Antibacterial activity against Escherichia coli DSM 1116 after 18 hrs", "format": "functional", "conditions": "DSM 1116, 18 h", "procedure,_shortened": "as §1", "units": {"EC50": "µg/mL"}, "values": [
      {"compound": "O=C(O)c1cn(C2CC2)c2cc(N3CCNCC3)c(F)cc2c1=O", "note": "[CIPROFLOXACIN]", "EC50": 0.01}
    ]},
    {"system": "Mycobacterium tuberculosis", "experiment": "Antimycobacterial activity against Mycobacterium tuberculosis H37Rv after 7 days by REMA", "format": "functional", "conditions": "168 h", "procedure,_shortened": "(§2)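 REMA. 3-week H37Rv culture (2nd generation on Löwenstein–Jensen) vortexed with glass beads, set to 1.0 McFarland in 7H9, diluted 20-fold in 7H9 + OADC. 2-fold dilutions, final 1.6–400 µg/mL, 200 µL wells. 7 days at 35 °C, then resazurin 18 h. Fluorescence ex 520/em 590. MIC where signal plateaued or matched the 1% population control (t test).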", "units": {"MIC": "µM"}, "values": [
      {"compound": "CC(C)(C)NC(=O)C1(C)CCC(=O)N1/N=C/c1ccc([N+](=O)[O-])o1", "note": "(centres undefined)", "MIC": "> 100"},
      {"compound": "CC(C)(C)NC(=O)C1(C)CCCC(=O)N1/N=C/c1ccc([N+](=O)[O-])o1", "note": "(centres undefined)", "MIC": 71},
      {"compound": "CC1(C(=O)NCc2ccc(Cl)cc2)CCC(=O)N1/N=C/c1ccc([N+](=O)[O-])o1", "note": "(centres undefined)", "MIC": "> 100"},
      {"compound": "CC1(C(=O)NC2CCCCC2)COCC(=O)N1/N=C/c1ccc([N+](=O)[O-])o1", "note": "(centres undefined)", "MIC": 66},
      {"compound": "CC1(C(=O)NCc2ccccc2)COCC(=O)N1/N=C/c1ccc([N+](=O)[O-])o1", "note": "(centres undefined)", "MIC": 65},
      {"compound": "CC1(C(=O)NCc2ccc(Cl)cc2)CCCC(=O)N1/N=C/c1ccc([N+](=O)[O-])o1", "note": "(centres undefined)", "MIC": "> 100"},
      {"compound": "CC1(C(=O)NCc2ccccc2)CCC(=O)N1/N=C/c1ccc([N+](=O)[O-])o1", "note": "(centres undefined)", "MIC": "> 100"}
    ]},
    {"system": "Mycobacterium tuberculosis", "experiment": "Antimycobacterial activity against Mycobacterium tuberculosis H37Rv after 7 days by microbroth dilution method", "format": "functional", "conditions": "168 h", "procedure,_shortened": "as §2", "units": {"MIC": "µg/mL"}, "values": [
      {"compound": "O=[N+]([O-])c1ccc(C2=NOC(c3ccc(N4CCC(Oc5ccc(OC(F)(F)F)cc5)CC4)c(F)c3)C2)o1", "note": "(centres undefined)", "MIC": 0.001}
    ]},
    {"system": "Staphylococcus aureus", "experiment": "Antibacterial activity against methicillin-resistant Staphylococcus aureus DSM 11822 after 18 hrs", "format": "functional", "conditions": "DSM 11822, 18 h", "procedure,_shortened": "as §1", "units": {"MIC": "µM"}, "values": [
      {"compound": "CC(C)(C)NC(=O)C1(C)CCC(=O)N1/N=C/c1ccc([N+](=O)[O-])o1", "note": "(centres undefined)", "MIC": "> 100"},
      {"compound": "CC(C)(C)NC(=O)C1(C)CCCC(=O)N1/N=C/c1ccc([N+](=O)[O-])o1", "note": "(centres undefined)", "MIC": 100},
      {"compound": "CC1(C(=O)NCc2ccc(Cl)cc2)CCC(=O)N1/N=C/c1ccc([N+](=O)[O-])o1", "note": "(centres undefined)", "MIC": "> 100"},
      {"compound": "CC1(C(=O)NC2CCCCC2)COCC(=O)N1/N=C/c1ccc([N+](=O)[O-])o1", "note": "(centres undefined)", "MIC": 100},
      {"compound": "CC1(C(=O)NCc2ccccc2)COCC(=O)N1/N=C/c1ccc([N+](=O)[O-])o1", "note": "(centres undefined)", "MIC": 100},
      {"compound": "CC1(C(=O)NCc2ccc(Cl)cc2)CCCC(=O)N1/N=C/c1ccc([N+](=O)[O-])o1", "note": "(centres undefined)", "MIC": 100},
      {"compound": "CC1(C(=O)NCc2ccccc2)CCC(=O)N1/N=C/c1ccc([N+](=O)[O-])o1", "note": "(centres undefined)", "MIC": 95}
    ]},
    {"system": "Escherichia coli", "experiment": "Growth inhibition of Escherichia coli DSM 1116 at 100 uM after 18 hrs relative to control", "format": "functional", "conditions": "DSM 1116, 18 h, read-out: GI", "procedure,_shortened": "(§3)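 Gram-negative culture grown overnight at 37 °C in Müller-Hinton broth + 1% glucose, pH 7.2, then tested at 5×10^5 cfu/mL final. Compound at 100 µM from DMSO stock, DMSO ≤1%. Incubated 18 h at 37 °C under moist conditions. OD600 read; value reported as % growth inhibition.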", "units": {"inhibition of growth at 100 µM": "%"}, "values": [
      {"compound": "CC(C)(C)NC(=O)C1(C)CCC(=O)N1/N=C/c1ccc([N+](=O)[O-])o1", "note": "(centres undefined)", "inhibition of growth at 100 µM": 86},
      {"compound": "CC(C)(C)NC(=O)C1(C)CCCC(=O)N1/N=C/c1ccc([N+](=O)[O-])o1", "note": "(centres undefined)", "inhibition of growth at 100 µM": 83},
      {"compound": "CC1(C(=O)NCc2ccc(Cl)cc2)CCC(=O)N1/N=C/c1ccc([N+](=O)[O-])o1", "note": "(centres undefined)", "inhibition of growth at 100 µM": 82},
      {"compound": "CC1(C(=O)NC2CCCCC2)COCC(=O)N1/N=C/c1ccc([N+](=O)[O-])o1", "note": "(centres undefined)", "inhibition of growth at 100 µM": 84},
      {"compound": "CC1(C(=O)NCc2ccccc2)COCC(=O)N1/N=C/c1ccc([N+](=O)[O-])o1", "note": "(centres undefined)", "inhibition of growth at 100 µM": 83},
      {"compound": "CC1(C(=O)NCc2ccc(Cl)cc2)CCCC(=O)N1/N=C/c1ccc([N+](=O)[O-])o1", "note": "(centres undefined)", "inhibition of growth at 100 µM": 84},
      {"compound": "CC1(C(=O)NCc2ccccc2)CCC(=O)N1/N=C/c1ccc([N+](=O)[O-])o1", "note": "(centres undefined)", "inhibition of growth at 100 µM": 85}
    ]},
    {"system": "Pseudomonas aeruginosa", "experiment": "Growth inhibition of Pseudomonas aeruginosa PA7 DSM 24068 at 100 uM after 18 hrs relative to control", "format": "functional", "conditions": "PA7 DSM 24068, 18 h, read-out: GI", "procedure,_shortened": "as §3", "units": {"inhibition of growth at 100 µM": "%"}, "values": [
      {"compound": "CC(C)(C)NC(=O)C1(C)CCC(=O)N1/N=C/c1ccc([N+](=O)[O-])o1", "note": "(centres undefined)", "inhibition of growth at 100 µM": 92},
      {"compound": "CC(C)(C)NC(=O)C1(C)CCCC(=O)N1/N=C/c1ccc([N+](=O)[O-])o1", "note": "(centres undefined)", "inhibition of growth at 100 µM": 85},
      {"compound": "CC1(C(=O)NCc2ccc(Cl)cc2)CCC(=O)N1/N=C/c1ccc([N+](=O)[O-])o1", "note": "(centres undefined)", "inhibition of growth at 100 µM": 89},
      {"compound": "CC1(C(=O)NC2CCCCC2)COCC(=O)N1/N=C/c1ccc([N+](=O)[O-])o1", "note": "(centres undefined)", "inhibition of growth at 100 µM": 90},
      {"compound": "CC1(C(=O)NCc2ccccc2)COCC(=O)N1/N=C/c1ccc([N+](=O)[O-])o1", "note": "(centres undefined)", "inhibition of growth at 100 µM": 86},
      {"compound": "CC1(C(=O)NCc2ccc(Cl)cc2)CCCC(=O)N1/N=C/c1ccc([N+](=O)[O-])o1", "note": "(centres undefined)", "inhibition of growth at 100 µM": 98},
      {"compound": "CC1(C(=O)NCc2ccccc2)CCC(=O)N1/N=C/c1ccc([N+](=O)[O-])o1", "note": "(centres undefined)", "inhibition of growth at 100 µM": 90}
    ]},
    {"system": "Klebsiella pneumoniae", "experiment": "Antibacterial activity against Klebsiella pneumoniae DSM 11678 after 18 hrs", "format": "functional", "conditions": "DSM 11678, 18 h", "procedure,_shortened": "as §1", "units": {"EC50": "µg/mL", "MIC": "µg/mL"}, "values": [
      {"compound": "O=C(O)c1cn(C2CC2)c2cc(N3CCNCC3)c(F)cc2c1=O", "note": "[CIPROFLOXACIN]", "EC50": 0.05, "MIC": 0.07}
    ]},
    {"system": "Staphylococcus aureus", "experiment": "Antibacterial activity against methicillin-resistant Staphylococcus aureus RKI 11-02670 after 18 hrs", "format": "functional", "conditions": "RKI 11-02670, 18 h", "procedure,_shortened": "as §1", "values": [
      {"compound": "CC(C)(C)NC(=O)C1(C)CCC(=O)N1/N=C/c1ccc([N+](=O)[O-])o1", "note": "(centres undefined)", "EC50": "91 µM", "MIC": "> 100 µM"},
      {"compound": "CC(=O)NC[C@H]1CN(c2ccc(N3CCOCC3)c(F)c2)C(=O)O1", "note": "[LINEZOLID]", "EC50": "0.25 µg/mL", "MIC": "0.62 µg/mL"},
      {"compound": "CC(C)(C)NC(=O)C1(C)CCCC(=O)N1/N=C/c1ccc([N+](=O)[O-])o1", "note": "(centres undefined)", "EC50": "76 µM", "MIC": "100 µM"},
      {"compound": "CC1(C(=O)NCc2ccc(Cl)cc2)CCC(=O)N1/N=C/c1ccc([N+](=O)[O-])o1", "note": "(centres undefined)", "EC50": "> 100 µM", "MIC": "> 100 µM"},
      {"compound": "CC1(C(=O)NC2CCCCC2)COCC(=O)N1/N=C/c1ccc([N+](=O)[O-])o1", "note": "(centres undefined)", "EC50": "75 µM", "MIC": "100 µM"},
      {"compound": "CC1(C(=O)NCc2ccccc2)COCC(=O)N1/N=C/c1ccc([N+](=O)[O-])o1", "note": "(centres undefined)", "EC50": "77 µM", "MIC": "100 µM"},
      {"compound": "CC1(C(=O)NCc2ccc(Cl)cc2)CCCC(=O)N1/N=C/c1ccc([N+](=O)[O-])o1", "note": "(centres undefined)", "EC50": "75 µM", "MIC": "100 µM"},
      {"compound": "CC1(C(=O)NCc2ccccc2)CCC(=O)N1/N=C/c1ccc([N+](=O)[O-])o1", "note": "(centres undefined)", "EC50": "67 µM", "MIC": "95 µM"}
    ]},
    {"system": "Acinetobacter baumannii", "experiment": "Antibacterial activity against Acinetobacter baumannii DSM 30007 after 18 hrs", "format": "functional", "conditions": "DSM 30007, 18 h", "procedure,_shortened": "as §1", "units": {"EC50": "µg/mL", "MIC": "µg/mL"}, "values": [
      {"compound": "O=C(O)c1cn(C2CC2)c2cc(N3CCNCC3)c(F)cc2c1=O", "note": "[CIPROFLOXACIN]", "EC50": 0.2, "MIC": 0.2}
    ]}
  ]
}
